According to ChEMBL document CHEMBL1152502, “Synthesis and antiproliferative activity of 2,4-disubstituted 6-aryl-7H-pyrrolo[3,2-d]pyrimidin-7-one 5-oxides” (2009):
Calls of active or inactive are those of the source. The rule behind the calls is not given here.

What was measured:
[1] = tested on: HBL-100; test: Antiproliferative activity against human HBL100 cells after 48 hrs by SRB assay; format: functional; details: HBL-100, 48 h
Outline: (§1)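 RPMI 1640 with 5% heat-inactivated FCS and 2 mM L-glutamine at 37 °C, 5% CO2. Seeded at 15,000 (WiDr, T-47D, HeLa) or 10,000 (A2780, SW1573, HBL-100) cells/well. Drug added day 1 in triplicate dilutions; vehicle DMSO 0.25% v/v final. 48 h, then TCA fixation and SRB staining read at OD 492 nm, background-corrected. GI50 from NCI percentage-growth formulas using T0 and T; mean of two to six experiments with SD.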

[2] = tested on: SW1573; test: Antiproliferative activity against human SW1573 cells after 48 hrs by SRB assay; format: functional; details: SW1573, 48 h; outline: as §1
[3] = tested on: HeLa; test: Antiproliferative activity against human HeLa cells after 48 hrs by SRB assay; format: functional; outline: as §1
[4] = tested on: A2780; test: Antiproliferative activity against human A2780 cells after 48 hrs by SRB assay; format: functional; details: A2780, 48 h; outline: as §1
[5] = tested on: T47D; test: Antiproliferative activity against human T47D cells after 48 hrs by SRB assay; format: functional; outline: as §1
[6] = tested on: WiDr; test: Antiproliferative activity against human WiDr cells after 48 hrs by SRB assay; format: functional; outline: as §1
[7] = tested on: T47D; test: Cell cycle arrest in human T47D cells by accumulation at subG1 phase after 24 hrs by flow cytometry; format: functional, cell-based
Outline: (§2)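 Cells seeded at 2.5–5 × 10^5 per well in six-well plates. After 24 h, compound added at three concentrations for a further 24 h; controls without drug. Cells trypsinized, fixed in ice-cold 70% ethanol overnight at −20 °C, treated with RNase (37 °C, 30 min, dark) and stained with propidium iodide. DNA content measured by flow cytometry, 25,000 cells/sample.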

[8] = tested on: HBL-100; test: Cell cycle arrest in human HBL100 cells by accumulation at subG1 phase after 24 hrs by flow cytometry; format: functional, cell-based; outline: as §2
[9] = tested on: SW1573; test: Cell cycle arrest in human SW1573 cells by increase in accumulation at G2/M phase at 2 uM after 24 hrs by flow cytometry; format: functional, cell-based; outline: as §2
[10] = tested on: HBL-100; test: Cell cycle arrest in human HBL100 cells by decrease in accumulation at S phase at 2 uM after 24 hrs by flow cytometry; format: functional, cell-based; outline: as §2
[11] = tested on: HBL-100; test: Cell cycle arrest in human HBL100 cells by decrease in accumulation at G1 phase at 2 uM after 24 hrs by flow cytometry; format: functional, cell-based; outline: as §2
[12] = tested on: HBL-100; test: Cell cycle arrest in human HBL100 cells by increase in accumulation at G2/M phase at 2 uM after 24 hrs by flow cytometry; format: functional, cell-based; outline: as §2
[13] = tested on: SW1573; test: Cell cycle arrest in human SW1573 cells by decrease in accumulation at S phase at 2 uM after 24 hrs by flow cytometry; format: functional, cell-based; outline: as §2
[14] = tested on: SW1573; test: Cell cycle arrest in human SW1573 cells by accumulation at subG1 phase after 24 hrs by flow cytometry; format: functional, cell-based; outline: as §2
[15] = tested on: T47D; test: Cell cycle arrest in human T47D cells by decrease in accumulation at S phase at 2 uM after 24 hrs by flow cytometry; format: functional, cell-based; outline: as §2
[16] = tested on: T47D; test: Cell cycle arrest in human T47D cells by decrease in accumulation at G1 phase at 2 uM after 24 hrs by flow cytometry; format: functional, cell-based; outline: as §2
[17] = tested on: T47D; test: Cell cycle arrest in human T47D cells by increase in accumulation at G2/M phase at 2 uM after 24 hrs by flow cytometry; format: functional, cell-based; outline: as §2
[18] = tested on: HeLa; test: Cell cycle arrest in human HeLa cells by accumulation at subG1 phase after 24 hrs by flow cytometry; format: functional, cell-based; outline: as §2
[19] = tested on: WiDr; test: Cell cycle arrest in human WiDr cells by accumulation at subG1 phase after 24 hrs by flow cytometry; format: functional, cell-based; outline: as §2
[20] = tested on: SW1573; test: Cell cycle arrest in human SW1573 cells by decrease in accumulation at G1 phase at 2 uM after 24 hrs by flow cytometry; format: functional, cell-based; outline: as §2

GI50 [2] [µM]	GI50 [3] [µM]	GI50 [4] [µM]	GI50 [5] [µM]	SMILES	GI50 [1] [µM]	GI50 [6] [µM]	also measured
85	> 100	30	> 100	Nc1ncnc2c1[N+]([O-])=C(c1ccccc1)C2=O	72	> 100	–
37	80	54	43	CCc1ccc(C2=[N+]([O-])c3c(N)nc(SC)nc3C2=O)cc1	37	53	–
40	75	39	82	CCc1ccc(C2=[N+]([O-])c3c(N)ncnc3C2=O)cc1	54	70	–
14	15	2.9	17	Nc1nc(NCCN2CCOCC2)nc2c1[N+]([O-])=C(c1ccccc1)C2=O	3.4	16	–
> 100	> 100	79	> 100	C[S+]([O-])c1nc(N)c2c(n1)C(=O)C(c1ccccc1)=[N+]2[O-] (centres undefined)	32	> 100	–
30	29	3.7	4	Nc1nc(NCc2ccccc2)nc2c1[N+]([O-])=C(c1ccccc1)C2=O	5.1	24	–
22	> 100	37	41	Nc1nc(NCCc2ccccc2)nc2c1[N+]([O-])=C(c1ccccc1)C2=O	17	71	–
6.8	7.6	1.9	2.8	C=CCNc1nc(N)c2c(n1)C(=O)C(c1ccccc1)=[N+]2[O-]	2.7	4.7	–

More lines, now with the values behind:

SMILES	GI50 [2] [µM]	GI50 [3] [µM]	GI50 [4] [µM]	GI50 [5] [µM]	GI50 [1] [µM]	GI50 [6] [µM]	also measured
Cc1ccc(C2=[N+]([O-])c3c(N)ncnc3C2=O)cc1	> 100	> 100	> 100	> 100	> 100	> 100	–
CSc1nc2c(c(N3CCCC3)n1)[N+]([O-])=C(c1ccccc1)C2=O	> 100	> 100	> 100	> 100	> 100	> 100	–
Nc1nc(N2CCCCC2)nc2c1[N+]([O-])=C(c1ccccc1)C2=O	3.3	3.5	2.9	2.7	1.7	3.7	–
Nc1nc(N2CCOCC2)nc2c1[N+]([O-])=C(c1ccccc1)C2=O	27	38	37	7.5	22	20	–
Nc1nc(N2CCCCCC2)nc2c1[N+]([O-])=C(c1ccccc1)C2=O	1.3	2	1.8	0.35	1.4	1.8	Activity [7]: Dose-dependent effect; Activity [8]: Dose-dependent effect; Activity [9]: Active; Activity [10]: Active; Activity [11]: Active; Activity [12]: Active; Activity [13]: Active; Activity [14]: Dose-dependent effect; Activity [15]: Active; Activity [16]: Active; Activity [17]: Active; Activity [18]: Dose-dependent effect; Activity [19]: Dose-dependent effect; Activity [20]: Active
COC(=O)CNc1nc(N)c2c(n1)C(=O)C(c1ccccc1)=[N+]2[O-]	12	19	1.9	14	2.8	18	–
CSc1nc(N)c2c(n1)C(=O)C(c1ccc(C)cc1)=[N+]2[O-]	31	> 100	93	> 100	28	> 100	–
Nc1nc(NCCN2CCCC2)nc2c1[N+]([O-])=C(c1ccccc1)C2=O	6.2	16	2.6	13	1.8	14	–
CSc1nc(NCCN2CCOCC2)c2c(n1)C(=O)C(c1ccccc1)=[N+]2[O-]	> 100	> 100	> 100	> 100	24	> 100	–
CSc1nc(NCc2ccccc2)c2c(n1)C(=O)C(c1ccccc1)=[N+]2[O-]	26	36	59	81	27	79	–
CN1CCN(c2nc(N)c3c(n2)C(=O)C(c2ccccc2)=[N+]3[O-])CC1	23	> 100	24	> 100	18	46	–
CN(C)CCCNc1nc(N)c2c(n1)C(=O)C(c1ccccc1)=[N+]2[O-]	2.1	20	2.3	16	2	19	–
